Laboratory results published in ChEMBL document CHEMBL3877303 (J Med Chem, 2017).
pEC50: −log10 of the molar value. Each block holds one compound with its values, some of them ahead of it. The source made the active and inactive calls. The calls are words filed in the database; no cut-off is given here.

Assays:
[1] = biological target: T1, BCR/ABL p210 fusion protein (Homo sapiens, UniProt A1Z199); experiment: Inhibition of human BCR/ABL p210 fusion protein expressed in BAF3 cells assessed as growth inhibition measured after 72 hrs by CellTiter-Glo or CCK8 assay; type: cell-based
Outline: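 Seeded at 1 to 2.5×10^4 cells/mL with various compound concentrations, 72 h. Viability read by CellTiter-Glo luminescence or CCK-8 absorbance (450/655 nm), normalized to DMSO control, GI50 from curve fit, triplicate testing.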
Target sequence in this assay (A1Z199 1-97): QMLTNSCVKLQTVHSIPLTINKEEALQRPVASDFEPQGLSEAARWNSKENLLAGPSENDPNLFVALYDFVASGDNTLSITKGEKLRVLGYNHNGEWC

[2] = Cell cycle arrest in human MEG01 cells assessed as accumulation at G0/G1 phase at 0.3 uM after 24 hrs by propidium iodide/RNase staining based flow cytometry; type: functional; settings: MEG-01
Outline: (§1)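 Cells were exposed to serially diluted compound, then fixed in cold 70% ethanol overnight at -20 °C. They were stained with PI/RNase buffer for DNA-content cell-cycle analysis.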

[3] = biological target: T2, Mast/stem cell growth factor receptor Kit (Homo sapiens, UniProt P10721); experiment: Inhibition of c-KIT mediated signaling pathways assessed as reduction in S6K phosphorylation at T389 in human GISTT1 cells at 0.03 to 10 uM measured after 2 hrs by immunoblotting; type: cell-based
Outline: (§2)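 After an ice-cold PBS wash, cells were lysed in RIPA buffer (50 mM Tris pH 8.0) with protease and phosphatase inhibitors, and protein was quantified by BCA. Lysates were run on SDS-PAGE, transferred to PVDF and blocked in 5% milk/TBST. Phospho- and total proteins were probed by immunoblot with ECL detection; β-actin served as loading control.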

[4] = Oral bioavailability in Sprague-Dawley rat at 10 mg/kg; type: ADME, organism-based; settings: in vivo
Outline: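 Male Sprague-Dawley rats, 6-8 weeks old, fasted overnight, dosed iv or po. Jugular vein blood (~0.2 mL, heparin) sampled at 1 min to 8 h (iv) or 5 min to 24 h (po). Plasma separated by centrifugation at 2-8 °C and stored at -80 °C before analysis.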

[5] = biological target: T1, BCR/ABL p210 fusion protein; experiment: Inhibition of BCR/ABL p210 fusion protein autophosphorylation at Y245 in human K562 cells measured after 2 hrs by immunoblotting; type: cell-based; outline: as §2
Target sequence in this assay (A1Z199 whole entry, the tested form may be a part): as the sequence (A1Z199 1-97) above

[6] = biological target: Serine/threonine-protein kinase 10 (Homo sapiens) (UniProt O94804); experiment: Inhibition of LOK (unknown origin) assessed as residual activity at 1 uM by KINOMEscan binding assay relative to control
GISTT1 = experiment: Induction of apoptosis in human GISTT1 cells assessed as increase in cleaved caspase-3 level at 0.1 to 3 uM by Western blot analysis; type: functional, cell-based
Outline: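 Cells were treated with DMSO or serially diluted compound for the indicated periods. They were washed in ice-cold PBS and lysed in RIPA buffer with protease/phosphatase inhibitors, and protein was quantified by BCA. Lysates were resolved by SDS-PAGE, transferred to PVDF and blocked in 5% milk/TBST. Blots were probed for PARP and caspase-3, with β-actin as loading control, and detected by ECL.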

[7] = biological target: T2, Mast/stem cell growth factor receptor Kit; experiment: Inhibition of c-KIT autophosphorylation at Y703 in human GIST882 cells at 0.01 to 3 uM measured after 2 hrs by immunoblotting; type: cell-based; outline: as §2
[8] = biological target: Platelet-derived growth factor receptor beta (Homo sapiens, UniProt P09619); experiment: Inhibition of Tel-fused PDGFR-beta (unknown origin) expressed in BAF3 cells assessed as growth inhibition measured after 72 hrs by CellTiter-Glo or CCK8 assay; type: cell-based
Outline: (§3)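 BaF3 lines were made by retroviral transduction with kinase-fusion MSCV vectors packaged in HEK293T cells. Cells were selected with puromycin for 48 h, then selected again without IL-3 so growth depends on the introduced kinase. […] They were seeded at 1 to 2.5×10^4 cells/mL with compound dilutions and incubated 72 h. Viability was read by CellTiter-Glo luminescence or CCK-8 absorbance (450/655 nm), normalized to DMSO control; GI50 was curve-fitted from triplicate tests.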

[9] = biological target: T1, BCR/ABL p210 fusion protein; experiment: Inhibition of BCR/ABL p210 fusion protein mediated signaling pathways assessed as reduction in Stat5 phosphorylation at Y694 in human KU812 cells at 0.01 to 3 uM measured after 2 hrs by immunoblotting; type: cell-based; outline: as §2
Target sequence in this assay (A1Z199 1-97): as above

[10] = biological target: Tyrosine-protein kinase Lck (Homo sapiens, UniProt P06239); experiment: Inhibition of recombinant C-terminal His-tagged human LCK cytoplasmic domain expressed in baculovirus expression system assessed as residual activity at 1 uM measured after 1 hr by FRET based Z'Lyte assay relative to control
[11] = Half life in Sprague-Dawley rat at 1 mg/kg, iv; type: ADME, organism-based; settings: in vivo
Outline: (§4)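 Male Sprague-Dawley rats aged six to eight weeks were fasted overnight and then dosed iv or orally. Blood (~0.2 mL) was drawn from the jugular vein into heparin and kept on ice. Sampling was at 1 min to 8 h for iv and 5 min to 24 h for oral. Plasma was separated by centrifugation at 2-8 °C and stored at -80 °C until analysis.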

[12] = Anticancer activity against human GISTT1 cells xenografted in nu/nu mouse assessed as tumor growth inhibition at 100 mg/kg, po administered daily via oral gavage measured 21 days post compound treatment relative to vehicle-treated control; settings: 504 h, read-out: GI
[13] = Cmax in Sprague-Dawley rat at 10 mg/kg, po; type: ADME, organism-based; design: dose 10 mg/kg, route oral; settings: in vivo; outline: as §4
BaF3 = experiment: Inhibition of BCR/ABL p210 fusion protein H369P mutant (unknown origin) expressed in BAF3 cells assessed as growth inhibition measured after 72 hrs by CellTiter-Glo or CCK8 assay; type: cell-based; settings: Homo sapiens; outline: as §3
[14] = biological target: T2, Mast/stem cell growth factor receptor Kit; experiment: Inhibition of c-KIT autophosphorylation at Y703 in human GISTT1 cells at 0.03 to 10 uM measured after 2 hrs by immunoblotting; type: cell-based; outline: as §2
[15] = Anticancer activity against human K562 cells xenografted in nu/nu mouse assessed as tumor weight at 50 mg/kg administered via oral gavage measured after 28 days (reference value: 6.75 g); type: functional
Outline: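 Female nu/nu mice received ten million K562 cells subcutaneously in the right flank, in PBS mixed 1:1 with Matrigel. Daily oral gavage began at 200-400 mm³ tumor size, with 4 or 5 mice per group. Dosing was 25, 50 or 100 mg/kg/d or vehicle (0.5% methylcellulose/0.4% Tween80) for 28 days. Body weight and tumor size were normalized to initial values, and final tumor weight was recorded. Data are mean ± SEM.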

[16] = Cell cycle arrest in human KU812 cells assessed as accumulation at G0/G1 phase at 0.3 uM after 12 hrs by propidium iodide/RNase staining based flow cytometry; type: functional; outline: as §1
[17] = biological target: T2, Mast/stem cell growth factor receptor Kit; settings: 1 uM
[18] = biological target: T2, Mast/stem cell growth factor receptor Kit; settings: GISTT1, 1 uM
[19] = Cell cycle arrest in human GISTT1 cells assessed as accumulation at G0/G1 phase at 1 uM after 24 hrs by propidium iodide/RNase staining based flow cytometry; type: functional; outline: as §1
[20] = biological target: T2, Mast/stem cell growth factor receptor Kit; settings: 1 uM; remark: listed apart in the source
[21] = biological target: T2, Mast/stem cell growth factor receptor Kit; settings: GISTT1, 1 uM; remark: listed apart in the source

T2 sequence (P10721 whole entry): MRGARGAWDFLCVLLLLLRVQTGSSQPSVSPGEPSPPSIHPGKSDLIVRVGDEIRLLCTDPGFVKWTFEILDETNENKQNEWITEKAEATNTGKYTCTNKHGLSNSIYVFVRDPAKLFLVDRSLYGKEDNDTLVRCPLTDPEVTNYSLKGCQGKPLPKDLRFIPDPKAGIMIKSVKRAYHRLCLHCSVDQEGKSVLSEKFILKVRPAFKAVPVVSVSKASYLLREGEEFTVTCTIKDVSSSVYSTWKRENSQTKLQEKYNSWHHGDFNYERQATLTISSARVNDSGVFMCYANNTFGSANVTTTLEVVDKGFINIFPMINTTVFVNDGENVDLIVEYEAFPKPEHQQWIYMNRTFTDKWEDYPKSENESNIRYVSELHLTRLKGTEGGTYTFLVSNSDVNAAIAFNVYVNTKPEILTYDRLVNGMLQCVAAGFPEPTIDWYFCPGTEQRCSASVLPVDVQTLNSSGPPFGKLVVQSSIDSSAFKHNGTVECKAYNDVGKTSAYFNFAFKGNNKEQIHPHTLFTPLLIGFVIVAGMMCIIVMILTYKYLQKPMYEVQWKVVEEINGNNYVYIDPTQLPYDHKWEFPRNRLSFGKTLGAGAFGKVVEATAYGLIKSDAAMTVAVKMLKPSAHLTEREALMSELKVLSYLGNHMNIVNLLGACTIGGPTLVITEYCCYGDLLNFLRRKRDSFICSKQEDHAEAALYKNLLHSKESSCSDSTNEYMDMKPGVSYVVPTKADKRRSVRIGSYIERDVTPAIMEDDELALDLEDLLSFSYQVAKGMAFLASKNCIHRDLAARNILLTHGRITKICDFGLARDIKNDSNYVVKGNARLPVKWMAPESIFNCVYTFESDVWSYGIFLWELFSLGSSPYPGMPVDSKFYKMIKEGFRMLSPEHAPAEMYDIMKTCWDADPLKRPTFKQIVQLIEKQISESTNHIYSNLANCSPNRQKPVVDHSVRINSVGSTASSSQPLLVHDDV
Serine/threonine-protein kinase 10 (Homo sapiens), sequence (O94804 whole entry, looked up): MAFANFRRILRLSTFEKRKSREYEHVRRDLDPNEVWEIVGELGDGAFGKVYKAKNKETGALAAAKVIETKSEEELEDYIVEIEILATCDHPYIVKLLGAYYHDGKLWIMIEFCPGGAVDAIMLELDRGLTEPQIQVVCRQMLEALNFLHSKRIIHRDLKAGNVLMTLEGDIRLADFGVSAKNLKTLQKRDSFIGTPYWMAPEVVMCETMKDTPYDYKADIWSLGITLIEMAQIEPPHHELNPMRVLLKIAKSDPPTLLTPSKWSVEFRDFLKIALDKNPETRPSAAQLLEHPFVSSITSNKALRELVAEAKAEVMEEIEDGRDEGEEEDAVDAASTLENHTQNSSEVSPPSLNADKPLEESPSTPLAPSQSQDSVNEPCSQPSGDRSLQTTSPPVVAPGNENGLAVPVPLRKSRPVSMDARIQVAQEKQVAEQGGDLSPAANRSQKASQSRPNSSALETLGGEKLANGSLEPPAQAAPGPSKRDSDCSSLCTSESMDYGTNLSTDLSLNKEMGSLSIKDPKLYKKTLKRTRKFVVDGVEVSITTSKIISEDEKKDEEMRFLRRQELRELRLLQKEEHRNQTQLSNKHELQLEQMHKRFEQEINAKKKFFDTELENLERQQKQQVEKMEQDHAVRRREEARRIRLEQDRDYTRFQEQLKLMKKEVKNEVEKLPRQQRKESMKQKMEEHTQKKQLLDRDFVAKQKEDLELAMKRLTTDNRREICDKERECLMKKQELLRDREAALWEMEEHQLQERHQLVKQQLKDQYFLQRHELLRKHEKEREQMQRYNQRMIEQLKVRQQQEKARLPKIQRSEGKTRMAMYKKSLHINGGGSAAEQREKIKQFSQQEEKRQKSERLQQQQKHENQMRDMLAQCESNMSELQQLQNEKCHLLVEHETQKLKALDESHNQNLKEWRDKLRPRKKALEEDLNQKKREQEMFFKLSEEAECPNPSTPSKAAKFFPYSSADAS
Tyrosine-protein kinase Lck, sequence (P06239 2-509 limits assumed): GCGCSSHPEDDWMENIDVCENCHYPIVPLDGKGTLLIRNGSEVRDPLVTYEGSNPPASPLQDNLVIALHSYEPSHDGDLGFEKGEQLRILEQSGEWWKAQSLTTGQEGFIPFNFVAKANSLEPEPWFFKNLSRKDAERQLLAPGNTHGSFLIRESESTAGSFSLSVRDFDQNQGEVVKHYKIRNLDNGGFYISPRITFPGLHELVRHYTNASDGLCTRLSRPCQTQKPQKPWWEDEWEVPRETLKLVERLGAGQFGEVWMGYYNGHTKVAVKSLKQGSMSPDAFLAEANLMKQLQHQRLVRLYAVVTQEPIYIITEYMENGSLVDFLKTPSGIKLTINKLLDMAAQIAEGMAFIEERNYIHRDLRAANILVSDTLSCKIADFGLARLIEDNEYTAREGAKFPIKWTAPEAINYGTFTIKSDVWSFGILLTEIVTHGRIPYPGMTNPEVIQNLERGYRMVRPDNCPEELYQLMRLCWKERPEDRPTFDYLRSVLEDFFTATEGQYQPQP
Platelet-derived growth factor receptor beta, sequence (P09619 whole entry, the tested form may be a part): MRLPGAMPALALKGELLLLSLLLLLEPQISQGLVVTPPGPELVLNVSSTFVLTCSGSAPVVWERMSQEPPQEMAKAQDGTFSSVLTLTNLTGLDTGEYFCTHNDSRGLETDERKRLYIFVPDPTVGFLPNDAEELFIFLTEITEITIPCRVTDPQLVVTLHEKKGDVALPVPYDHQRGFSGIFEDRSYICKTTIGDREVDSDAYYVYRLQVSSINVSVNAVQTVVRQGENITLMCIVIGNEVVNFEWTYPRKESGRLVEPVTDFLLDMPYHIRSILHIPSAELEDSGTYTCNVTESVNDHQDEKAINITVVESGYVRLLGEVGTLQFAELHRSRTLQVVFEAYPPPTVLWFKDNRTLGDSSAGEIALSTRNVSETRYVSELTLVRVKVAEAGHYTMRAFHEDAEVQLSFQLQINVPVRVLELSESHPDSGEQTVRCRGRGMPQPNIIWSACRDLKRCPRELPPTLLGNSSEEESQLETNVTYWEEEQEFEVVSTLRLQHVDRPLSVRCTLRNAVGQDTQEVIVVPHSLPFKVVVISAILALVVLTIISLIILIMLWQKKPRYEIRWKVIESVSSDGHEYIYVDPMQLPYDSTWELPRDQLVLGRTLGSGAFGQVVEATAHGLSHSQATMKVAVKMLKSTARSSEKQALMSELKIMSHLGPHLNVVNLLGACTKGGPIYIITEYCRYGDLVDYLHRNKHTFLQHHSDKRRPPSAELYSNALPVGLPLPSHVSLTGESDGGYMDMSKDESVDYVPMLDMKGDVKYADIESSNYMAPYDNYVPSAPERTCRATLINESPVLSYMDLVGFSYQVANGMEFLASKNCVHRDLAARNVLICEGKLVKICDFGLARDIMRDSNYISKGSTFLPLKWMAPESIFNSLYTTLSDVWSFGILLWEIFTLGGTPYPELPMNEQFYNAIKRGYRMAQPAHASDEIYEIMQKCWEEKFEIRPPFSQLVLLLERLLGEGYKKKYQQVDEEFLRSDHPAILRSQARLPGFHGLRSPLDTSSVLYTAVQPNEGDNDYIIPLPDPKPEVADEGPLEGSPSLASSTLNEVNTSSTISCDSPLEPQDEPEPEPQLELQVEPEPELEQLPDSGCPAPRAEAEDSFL

GI50 [1]: 33 nM | inhibition [3]: Active | bioavailability [4]: 47.5% | pEC50 [5]: > 7.00 | Activity [6]: 0.6% | inhibition [7]: Active | GI50 [8]: 14 nM | inhibition [9]: Active | Activity [10]: 0.55% | half-life [11]: 2.47 h | Cmax [13]: 223 ng/mL | GI50 (BaF3): 980 nM | inhibition [14]: Active
SMILES: Cc1ccc(C(=O)N2CCC(Oc3cc(NC(=O)c4ccc(CN5CCN(C)CC5)c(C(F)(F)F)c4)ccc3C)CC2)cn1
Activity [2]: Active | Activity (GISTT1): Active | inhibition in vivo at 100 mg/kg [12]: 46.5% | Activity [15]: 6.51 g | Activity [16]: Active

inhibition [17]: Active | inhibition [18]: Active | inhibition [20]: Active | inhibition [21]: Active
SMILES: Cc1ccc(NC(=O)c2ccc(CN3CCN(C)CC3)cc2)cc1Nc1nccc(-c2cccnc2)n1 [IMATINIB]
Activity [19]: Active
